An excerpt weighted towards active compounds, which were near 1.5% of everything screened.
CSN deneddyl inh: inhibitors of CSN-mediated cullin deneddylation, primary screen, biochemical, fluorescence polarization, uHTS. inhibition, % at 12.5 µM. Purified CSN, SCF-Nedd8-OG deneddylation. 360,000 compounds, 0.38% hits;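 active = pattern-corrected inhibition above about 35%, with an unprinted fluorescence ratio check between 0.5 and 1.5, limit read from the data, passing the limit was not always enough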
Target sequence (Q92905 whole entry, looked up, one chain of several): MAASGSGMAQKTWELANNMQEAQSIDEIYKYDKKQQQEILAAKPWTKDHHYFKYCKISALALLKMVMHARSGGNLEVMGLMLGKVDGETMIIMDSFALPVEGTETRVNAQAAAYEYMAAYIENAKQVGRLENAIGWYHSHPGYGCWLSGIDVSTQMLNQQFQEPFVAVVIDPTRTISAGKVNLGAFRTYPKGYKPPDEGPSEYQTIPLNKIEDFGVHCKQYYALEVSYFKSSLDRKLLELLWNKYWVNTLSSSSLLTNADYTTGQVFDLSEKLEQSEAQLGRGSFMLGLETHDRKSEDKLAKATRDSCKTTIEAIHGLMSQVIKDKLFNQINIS
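Schedule: reaction 90 min, room temperature / Assay system: HEK293T-derived human Csn5 enzyme / Input: Csn5 at 0.24 nM final / Measure: inhibition of Csn5 cleavage, % / Control set: substrate-only high control, full reaction low control / Technique: fluorescence polarization of the substrate / Buffer or medium: Tris/NaCl/DTT buffer, pH 7.5 / Reagent: SCFSkp2-Nedd8OG substrate at 10 nM final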
HNF4A DNA FP: change in binding of human HNF4A to DNA, primary screen, biochemical, fluorescence polarization, FITC-DNA; Hepatocyte nuclear factor 4-alpha (Homo sapiens), P41235; AID 1224865, 2016; activity change, % at 10 µM; 1 h; 360,000 compounds, 0.3% hits; in the data active = activity change above about 30%, passing the limit was not always enough
Rpn11 inh: Rpn11 (PSMD14) deubiquitinase inhibitors, primary screen, biochemical, fluorescence polarization, uHTS; AID 588493, 2011; calls only at 20 µM; 26S proteasome non-ATPase regulatory subunit 14 (Homo sapiens), O00487; human 26S proteasome, Ub4-pepOG fluorescence polarization; 20S core pre-blocked with epoxomicin; 360,000 compounds, 0.59% hits;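 active = inhibition at 20 µM, scaled to each plate's controls, above about 33%, limit read from the data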
Target sequence (O00487 whole entry, looked up): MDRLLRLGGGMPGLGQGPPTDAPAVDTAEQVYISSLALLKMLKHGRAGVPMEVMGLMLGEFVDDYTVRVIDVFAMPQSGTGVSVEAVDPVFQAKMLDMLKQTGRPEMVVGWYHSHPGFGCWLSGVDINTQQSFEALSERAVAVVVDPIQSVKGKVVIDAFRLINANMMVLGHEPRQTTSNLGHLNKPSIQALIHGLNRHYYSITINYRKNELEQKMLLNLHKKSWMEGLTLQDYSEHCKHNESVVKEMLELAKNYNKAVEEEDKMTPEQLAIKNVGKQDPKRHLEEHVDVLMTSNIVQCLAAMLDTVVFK
TPT1 inh: Candida albicans TPT1 enzyme inhibitors, primary screen, biochemical, fluorescence polarization | tRNA 2'-phosphotransferase TPT1 (Candida albicans SC5314) | recombinant caTPT1, FP RNA substrate dephosphorylation | inhibition, % at 5 µM | 300,000 compounds, 0.81% hits | AID 1962, 2009;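 active = inhibition above the mean of all tested compounds plus 3 SD, set per screening campaign, cut at about 24% in these data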
Rpn11 confirm: Rpn11 (PSMD14) deubiquitinase inhibitors, confirmation, biochemical, fluorescence polarization, single concentration | inhibition, % at 20 µM | purified human 26S proteasome, Ub4-pepOG fluorescence polarization; proteasome pretreated with epoxomicin | AID 602318, 2012 | shares compounds with Rpn11 inh | 1,900 compounds, 29% hits
MMP-2 inh: MMP-2 enzyme inhibition, confirmation, counter-screen for RPN11 inhibitor project, biochemical, fluorescence, single concentration | shares compounds with Rpn11 inh | recombinant MMP-2, FRET peptide cleavage fluorescence | inhibition, % at 20 µM | 1,900 compounds, 4% hits | AID 602330, 2012;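 note: human MMP-2 activated beforehand with APMA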
Thrombin FP: bovine thrombin protease inhibition, confirmation, counter-screen for Rpn11 inhibitor project, biochemical, fluorescence polarization, single concentration. inhibition, % at 20 µM. shares compounds with Rpn11 inh. 1,900 compounds, 13% hits. bovine thrombin cleavage of Ub4-pepOG;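 active = mean inhibition at least 40% at 20 µM, or signal 3 deviations below plate average, so some actives read negative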
A number is an active result; 0 = inactive; - = no result shown; + = active, no number. Cut-off read from the data, not from the text of the source, unless noted: active = inhibition above about 40%; inactive = the rest.

SMILES	CSN deneddyl inh	HNF4A DNA FP	Rpn11 inh	TPT1 inh	Rpn11 confirm	MMP-2 inh	Thrombin FP
CCc1ccccc1OCC(=O)Nc1ccc(N2CCCC2)cc1C	0	52	+	-	43	0	0
COC(=O)C1=C(O)/C(=C\c2ccc(O)c(OC)c2)N=C1C	0	0	+	0	0	0	0
CC(=O)Nc1sc(C)c(C)c1C(=O)OCCOc1ccccc1	0	0	+	0	0	0	0
CCN(CC)C(=O)CSc1nc2c(sc(=S)n2-c2ccccc2OC)c(=O)n1-c1ccccc1	0	0	+	0	0	0	0
CC(=O)Nc1ccc2c(O)cc(S(=O)(=O)O)cc2c1	0	0	0	-	-	-	-
COC(=O)c1ccc(-n2c(CCC(=O)O)ccc2-c2ccc(C)cc2)cc1	0	0	0	0	-	-	-
Cc1cc(C)cc(NS(=O)(=O)c2cnc(Cl)c(Cl)c2)c1	0	40	+	0	0	0	0
O=C(CSc1cccc2cccnc12)N1CCCC1	0	0	+	0	0	0	0
O=C1C(=Cc2cn(-c3ccccc3)nc2-c2ccc(OCc3ccccc3)cc2)SC(=S)N1CCS(=O)(=O)O	0	0	+	-	90.3	0	134.2
CC(NC(=O)Nc1ccc(F)cc1F)c1ccc2c(c1)OCO2 (centres undefined)	0	0	0	0	-	-	-
c1ccc(-c2csc3ncnc(N4CCN(Cc5ccc6c(c5)OCO6)CC4)c23)cc1	0	0	0	0	-	-	-
O=C1CSC(=S)N1N=Cc1c[nH]c2ccc(Br)cc12	0	0	+	-	0	0	0
CN1CCC(N(C)C(=O)c2sc3cc(F)ccc3c2Cl)CC1	0	100	+	0	0	0	0
COC(=O)CNC(=O)C1CCC(CNS(=O)(=O)c2cccc3nsnc23)CC1 (centres undefined)	0	0	0	0	-	-	-
CCn1nnc2cc(C(=O)OCC(=O)N(C)Cc3cccc(F)c3)ccc21	0	0	0	-	-	-	-
CC(=O)NC(CC(=O)OC(C)C(=O)Nc1ccc(Cl)cn1)c1ccccc1 (centres undefined)	0	0	0	0	-	-	-
COc1ccc(CN2CCC(N(CCc3ccccc3)Cc3ccccc3)CC2)c(OC)c1	0	0	0	0	-	-	-
O=C(C[C@H]1C[C@H](C(=O)N2CCOCC2)[C@@]2(CCC3CCCC3)c3[nH]c4cc(-c5ccco5)ccc4c3CCN2C1=O)NCCN1CCOCC1	0	0	0	-	-	-	-
Cc1ccc(CS(=O)Cc2ccc(C(=O)NCc3cccs3)o2)cc1 (centres undefined)	0	0	+	0	0	0	0
COc1ccc(C(C(=O)NC(C)(C)C)N(C(=O)CCC(=O)Nc2cc(C)on2)c2ccccc2F)cc1 (centres undefined)	0	0	0	0	-	-	-
COC(=O)c1sccc1NC(=O)c1ccc(C)cc1	0	0	0	0	-	-	-
CCS(=O)(=O)N1N=C(c2ccc(NS(C)(=O)=O)cc2)CC1c1ccccc1 (centres undefined)	35	86	+	0	153	0	139
CN1CCN(C(c2ccc(Cl)cc2)c2cc(Cl)c3cccnc3c2O)CC1 (centres undefined)	0	0	+	0	44	0	0
Cc1ccc(N(CC(=O)NCCSCc2ccco2)S(=O)(=O)c2ccc(C)cc2)cc1	0	0	+	0	0	0	0
COc1ccc(-c2ccc3[nH]c4c(c3c2)CCN2C[C@@H]([C@H](C)O)[C@@H](N(C)C(=O)Nc3cc(Cl)cc(Cl)c3)C[C@@H]42)cc1	0	0	+	-	0	0	0
SMILES	CSN deneddyl inh	HNF4A DNA FP	Rpn11 inh	TPT1 inh	Rpn11 confirm	MMP-2 inh	Thrombin FP
COc1ccc(CNC(=O)c2cn(Cc3ccc(S(=O)(=O)N(C)C)cc3)c(=O)s2)cc1	0	0	0	-	-	-	-
Cc1cc(C)c2nc(/N=C(\N)NC(=O)Nc3ccccc3)nc(C)c2c1	0	0	+	0	0	0	0
Cc1ccc(/C=C2/NC(=O)N(c3ccccc3)C2=O)o1	0	0	0	0	-	-	-
CCS(=O)(=O)Nc1ccc(C2=NN(S(=O)(=O)CC)C(c3cccs3)C2)cc1 (centres undefined)	0	0	0	0	-	-	-
CC(=O)Nc1cccc(-c2ccnc3c2CC(C)(C(=O)Nc2ccc4c(c2)OCO4)O3)c1 (centres undefined)	0	0	0	-	-	-	-
C[C@H](NC(=O)c1ccco1)C(=O)NC1CCCCCC1	0	0	0	-	-	-	-
O=S(=O)(c1ccccc1)N1N=C(c2ccccc2)CC1c1ccco1 (centres undefined)	-	-	-	0	-	-	-
C[C@@H]1CN([C@@H](C)CO)C(=O)CCCn2nncc2CO[C@@H]1CN(C)S(=O)(=O)c1ccccc1C#N	0	0	0	-	-	-	-
CC(C)=CCC/C(C)=C/CNC(=O)C[C@H]1C[C@H](C(=O)N2CCOCC2)[C@@]2(CCC3CCCC3)c3[nH]c4cc(-c5ccco5)ccc4c3CCN2C1=O	0	0	+	-	0	0	0
c1ccc(C2=NN(c3ccccc3)CC2)cc1	0	0	0	0	-	-	-
N#CCCN(Cc1cccnc1)CN1C(=O)c2ccccc2C1=O	0	0	0	-	-	-	-
COc1c(/C=C2\SC(=Nc3ccccc3Cl)NC2=O)cccc1[N+](=O)[O-]	0	0	0	0	-	-	-
CSCCC(NC(=O)c1ccco1)C(=O)OC(C)C(=O)NC(=O)NC1CCCCC1 (centres undefined)	0	0	+	0	0	0	0
O=C(C[C@H]1C[C@H](C(=O)N2CCCCC2)[C@@]2(CCc3ccccc3)c3[nH]c4cc(-c5ccco5)ccc4c3CCN2C1=O)NCc1ccco1	0	0	+	-	0	0	0
CN(C)S(=O)(=O)c1ccc(N2CCOCC2)c(C(=O)NCc2ccc3c(c2)OCO3)c1	0	0	0	-	-	-	-
O=C(NCc1ccco1)c1cccc(N2CCCC2=O)c1	0	0	+	0	0	0	0
COc1cccc(OC)c1OC(=O)c1ccccc1	0	0	0	-	-	-	-
O=C(OCC(=O)N1CCCCC1)c1ccc2ccccc2n1	0	0	0	-	-	-	-
Cc1cc(NC(=O)c2cccs2)ncc1NC(=O)C(C)C	0	0	0	0	-	-	-
O=C1C2CCc3ccccc3C2N1c1ccccc1 (centres undefined)	0	0	0	-	-	-	-
CCS(=O)(=O)N1N=C(c2cccs2)CC1c1cc2cc(C)ccc2nc1Cl (centres undefined)	0	0	+	0	0	0	0
Cc1cc2nc(/C=C/c3nc4cc(C)c(C)cc4[nH]3)[nH]c2cc1C	0	0	+	0	0	0	0

Bioassay records (PubChem)
